Assay [1] has as its target GABA-A receptor; anion channel. In words: Affinity benzodiazepine receptor as ability to displace [3H]flunitrazepam from binding to membrane preparations from rat cerebral cortex. Format: tissue-based. Put shortly: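 Rat cerebral cortex homogenised in ice-cold 50 mM Tris-HCl pH 7.4, centrifuged twice at 20000g and resuspended; 0.4-0.5 mg protein incubated with 0.5 nM [3H]flunitrazepam for 60 min at 0 °C. Filtration, then scintillation counting. Nonspecific binding defined with 5 μM diazepam. pIC50 from means of 3 experiments run in duplicate.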

Assay [2] concerns the target T1, Translocator protein (Rattus norvegicus, UniProt P16257). In words: Displacement of [3H]-PK 11195 from peripheral-type benzodiazepine receptor of rat cerebral cortex membranes. The assay is classed as cell membranes, Membrane.
The target of assay [3] is T1, Translocator protein. Briefly: Displacement of [3H]-PK 11195 from peripheral-type benzodiazepine receptor of rat ovary membranes. The assay is classed as cell membranes, Female gonad, Membrane.
The target in assay [4] is T2, GABA-A receptor; alpha-1/beta-2/gamma-2 (Homo sapiens) (UniProt P14867+P47870+P18507). In words: Modulatory activity against human GABA-A receptor alpha-1-beta-2-gamma-2 subunits expressed in Xenopus laevis Oocytes at 100 uM. The assay is classed as cell-based. The method, boiled down: (§1)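 Xenopus stage V–VI oocytes, defolliculated with collagenase, nuclear-injected with α1, β2, γ2 cDNAs and cultured at 19 °C. Two-electrode voltage clamp at -70 mV began about 24 h later, under MBS perfusion at room temperature. Drug applied for 20 s; value is percent change of the current evoked by GABA EC20 (2-10 μM). Means from 6–14 oocytes ± SEM.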

The target of assay [5] is T2, GABA-A receptor; alpha-1/beta-2/gamma-2 (Homo sapiens). Briefly: Modulatory activity against human GABA-A receptor alpha-1-beta-2-gamma-2 subunits expressed in Xenopus laevis Oocytes at 10 uM. The assay is classed as cell-based. Put shortly: as §1
Assay [6] has the same target. In words: Modulatory activity against human GABA-A receptor alpha-1-beta-2-gamma-2 subunits expressed in Xenopus laevis Oocytes at 50 uM. The assay is classed as cell-based. The method, boiled down: as §1

A value given as a limit tells only on which side of the number the result lay.

T1 sequence (P16257 whole entry, looked up): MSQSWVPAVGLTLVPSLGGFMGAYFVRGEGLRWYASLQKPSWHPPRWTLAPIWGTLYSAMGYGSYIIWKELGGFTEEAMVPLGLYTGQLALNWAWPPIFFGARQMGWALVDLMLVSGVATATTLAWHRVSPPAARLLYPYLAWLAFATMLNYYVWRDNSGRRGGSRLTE

The compound `CCCN(CCC)C(=O)Cc1c(-c2ccc(Cl)cc2)nc2c(NC)cccn12` returned a pIC50 in assay [1] of 4. In addition, the IC50 on Translocator protein [2] was 3.72 nM; on Translocator protein [3] it was 7.94 nM.

In assay [1], `CCCN(CCC)C(=O)Cc1c(-c2ccc(Cl)cc2)nc2c(N)cccn12` had a pIC50 of 5.07. Besides, the half-maximal inhibitory concentration (IC50) is 6.31 nM at Translocator protein [2] and 4.57 nM on Translocator protein [3].

Compound `CCCNC(=O)Cc1c(-c2ccc(Cl)cc2)nc2ccccn12` returned a pIC50 in assay [1] of 6.93. Besides, the values for the IC50 at Translocator protein [2] and on Translocator protein [3] were 589 nM and 1620 nM, respectively.

Consider `CCCN(CCC)C(=O)Cc1c(-c2ccc(Cl)cc2)nc2c([N+](=O)[O-])cccn12`, for which the pIC50 in assay [1] is 5. Besides, the IC50 at Translocator protein [2] was 5.75 nM; at Translocator protein [3], 8.71 nM.

With `CCCCN(CCCC)C(=O)Cc1c(-c2ccc(Cl)cc2)nc2ccccn12`, the Activity in assay [4] was < 23.9; in assay [5] it was < 23.2; in assay [6], < 35. In assay [1], this compound had a pIC50 of 7.04. Further, the IC50 on Translocator protein [2] was 5.89 nM; on Translocator protein [3], 10.5 nM.

`CCCN(CCC)C(=O)Cc1c(-c2ccc(Cl)cc2)nc2c(Cl)cc(C(F)(F)F)cn12`: the pIC50 in assay [1] worked out at 5. Moreover, the IC50 at Translocator protein [2] is 1.82 nM; at Translocator protein [3], 2.82 nM.

Compound `CCCN(CCC)C(=O)Cc1c(-c2ccccc2)nc2c([N+](=O)[O-])cccn12` returned a pIC50 in assay [1] of 4.8. Besides, the IC50 is 85.1 nM at Translocator protein [2] and 120 nM at Translocator protein [3].

In the case of `CCCN(CCC)C(=O)Cc1c(-c2ccccc2)nc2c(OC)cccn12`, the negative logarithm of the IC50 (pIC50) in assay [1] came out at 5.27. The IC50 at Translocator protein [2] was 46.8 nM; on Translocator protein [3], 49 nM.

With `CCCCNC(=O)Cc1c(-c2ccccc2)nc2c(Cl)cc(Cl)cn12`, the pIC50 in assay [1] is 4. For the same compound, the IC50 on Translocator protein [2] was 295 nM; at Translocator protein [3], 389 nM.

In assay [1], `CCCN(CCC)C(=O)Cc1c(-c2ccccc2)nc2c(C)cc(Br)cn12` displayed a pIC50 of 4.27. Also, the values for the IC50 on Translocator protein [2] and on Translocator protein [3] were 1.62 nM and 2.63 nM, respectively.

On to `CCCCCCN(CCCCCC)C(=O)Cc1c(-c2ccc(Cl)cc2)nc2ccccn12`, for which the negative-log IC50 (pIC50) in assay [1] was found to be 3.83. In addition, the figures for the IC50 on Translocator protein [2] and at Translocator protein [3] were 182 nM and 178 nM, respectively.

`CCCN(CCC)C(=O)Cc1c(-c2ccccc2)nc2ccc(C(=O)OC)cn12`: the Activity amounted to 11.6 in assay [4], 17.1 in assay [5] and 11.4 in assay [6]. This compound displayed a pIC50 in assay [1] of 4.92. Also, the IC50 on Translocator protein [2] is 16.6 nM; at Translocator protein [3], 26.9 nM.

`CCCN(CCC)C(=O)Cc1c(-c2ccccc2)nc2c(NC(C)=O)cccn12` came in with a negative logarithm of the IC50 (pIC50) in assay [1] of 4.96. The IC50 is 257 nM on Translocator protein [2] and 447 nM on Translocator protein [3].

With `CCCNC(=O)Cc1c(-c2ccccc2)nc2ccccn12`, in assay [1], the pIC50 worked out at 6.09. The IC50 at Translocator protein [2] and at Translocator protein [3] was 2000 nM throughout.

`CCCN(CCC)C(=O)Cc1c(-c2ccc(Cl)cc2)nc2c(Cl)cccn12`: the Activity in assay [4] was -15.2; in assay [5], 4.5; in assay [6] it was -6.1. This compound also displayed a pIC50 in assay [1] of 2.4. Moreover, the figures for the IC50 on Translocator protein [2] and at Translocator protein [3] were 4.27 nM and 7.41 nM, respectively.

In assay [1], `CCCN(CCC)C(=O)Cc1c(-c2ccc(Cl)cc2)nc2c(NC(C)=O)cccn12` came in with a pIC50 of 4.09. The results for the IC50 at Translocator protein [2] and on Translocator protein [3] were 10 nM and 33.1 nM, respectively.

In the case of `CCCN(CCC)C(=O)Cc1c(-c2ccccc2)nc2c(Cl)cc(Cl)cn12`, the pIC50 in assay [1] turned out to be 2.4. For the same compound, the results for the IC50 at Translocator protein [2] and on Translocator protein [3] were 3.02 nM and 4.27 nM, respectively.

For `CCCN(CCC)C(=O)Cc1c(-c2ccc(Cl)cc2)nc2c(C)cccn12`, the Activity in assay [4] is < -44.3; in assay [5], -9.6; in assay [6], < -38.7. The negative logarithm of the IC50 (pIC50) in assay [1] is recorded as 2.4. Besides, the results for the 50% inhibitory concentration (IC50) on Translocator protein [2] and at Translocator protein [3] were 1.41 nM and 2.82 nM, respectively.

In turn, `CCCN(CCC)C(=O)Cc1c(-c2ccccc2)nc2c(N)cccn12` returned a pIC50 in assay [1] of 5.27. The IC50 at Translocator protein [2] was 4.27 nM; on Translocator protein [3], 5.75 nM.

With `CCCN(CCC)C(=O)Cc1c(-c2ccc(Cl)cc2)nc2c(Cl)cc(Cl)cn12` [ALPDEM], the pIC50 in assay [1] is 2.4. For the same compound, the results for the IC50 on Translocator protein [2] and at Translocator protein [3] were 1 nM and 2.63 nM, respectively.

Regarding `CCC(C)N(C)C(=O)c1cc2ccccc2c(-c2ccccc2Cl)n1` (configuration not stated) [PK-11195], the Activity was 91 in assay [4], -16 in assay [5] and 4.3 in assay [6]. Moreover, in assay [1], the negative logarithm of the IC50 (pIC50) turned out to be 4.67.

Take `CCCN(CCC)C(=O)Cc1c(-c2ccccc2)nc2ccccn12`: the pIC50 in assay [1] is given as 6.28. In addition, the IC50 at Translocator protein [2] was 100 nM; at Translocator protein [3] it was 95.5 nM.

`CCN(CC)C(=O)Cc1c(-c2ccccc2)nc2ccccn12` returned a pIC50 in assay [1] of 5.68. The IC50 at Translocator protein [2] is 437 nM; at Translocator protein [3], 525 nM.

`CCCN(CCC)C(=O)Cc1c(-c2ccccc2)nc2c(C)cccn12` gave a pIC50 in assay [1] of 4.85. Also, the half-inhibitory concentration (IC50) on Translocator protein [2] was 20 nM; at Translocator protein [3], 41.7 nM.

In assay [1], `CCCN(CCC)C(=O)Cc1c(-c2ccccc2)nc2ccc(C(N)=O)cn12` registered a pIC50 of 5.58. The IC50 at Translocator protein [2] was 457 nM; on Translocator protein [3], 302 nM.

Regarding `CCCCCCN(CCCCCC)C(=O)Cc1c(-c2ccccc2)nc2ccccn12`, the pIC50 in assay [1] is recorded as 3.93. The values for the IC50 on Translocator protein [2] and on Translocator protein [3] were 19.1 nM and 13.2 nM, respectively.

For `CCCCN(CCCC)C(=O)Cc1c(-c2ccccc2)nc2ccccn12`, the Activity in assay [4] was < 58.2; in assay [5], 17.4; in assay [6], < 44.6. Also, in assay [1], the pIC50 is reported as 6.3. In addition, the IC50 on Translocator protein [2] is 17 nM; at Translocator protein [3], 22.9 nM.

As for `CCCN(CCC)C(=O)Cc1c(-c2ccc(Cl)cc2)nc2ccccn12`, the pIC50 in assay [1] was 7.19. Moreover, the IC50 is 10 nM on Translocator protein [2] and 33.1 nM on Translocator protein [3].

As to `CCCN(CCC)C(=O)Cc1c(-c2ccc(Cl)cc2)nc2c(Br)cc(Br)cn12`, the negative logarithm of the IC50 (pIC50) in assay [1] stood at 5. Further, the IC50 at Translocator protein [2] was 0.794 nM; at Translocator protein [3], 1.58 nM.

The compound `CCCN(CCC)C(=O)Cc1c(-c2ccc(Cl)cc2)nc2c(OC)cccn12` had a pIC50 in assay [1] of 4.19. The IC50 at Translocator protein [2] was 16.6 nM; on Translocator protein [3] it was 20.9 nM.

The compound `CCCN(CCC)C(=O)Cc1c(-c2ccccc2)nc2ccc([N+](=O)[O-])cn12` displayed a pIC50 in assay [1] of 5.47. In addition, the IC50 is 7.59 nM on Translocator protein [2] and 7.76 nM at Translocator protein [3].

Turning to `CCCN(CCC)C(=O)Cc1c(-c2ccccc2)nc2c(Cl)cccn12`, the pIC50 in assay [1] is listed as 4.59. Besides, the IC50 was 22.9 nM at Translocator protein [2] and 15.8 nM at Translocator protein [3].
